Among all 27,000 compounds or so, about 250 (0.93%) were called active.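 How the source made its calls: active means mutant luminescence inhibited past about 50% while wild type luminescence and mutant growth stay under set limits (limit read from the data); inconclusive means mutant versus wild type luminescence inhibition gap past a set limit; inactive means the rest.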 Shown is part of a subset that was picked to be rich in actives.

This experiment can be described thus: GCN4-lacZ reporter reduction in eIF2B-epsilon mutant yeast, primary screen, S. cerevisiae, eIF2B-epsilon R284H, Beta-Glo luminescence (AID 688). The settings on record: growth inhibition: measured here: mutant yeast growth, toxicity, concentration not given here; inhibition: stronger effect = higher value, screened at 25 µM (by protocol). A digest of the protocol: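 material = yeast eIF2B-epsilon R284H mutant carrying GCN4–beta-galactosidase fusion | schedule = 16 h growth with compound at 30 °C, 90 min Beta-Glo step | measured by = luminescence and A595 | compound dosing = one concentration, 25 µM, 0.25% DMSO | read-out basis = % inhibition of reporter signal and growth versus controls | buffer or medium = YPD medium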
Consider `Cc1nc2c(c(=O)n1Cc1ccco1)c1nc3ccccc3nc1n2Cc1ccccc1`, for which the inhibition is 16.6% (inactive).

As for `CC/C(=N\O)C(C)(C)/[N+]([O-])=C/c1ccc(Br)cc1`, the growth inhibition was 5.26% and the inhibition was 9.15% (inactive).

As to `CC(=O)OCc1cc2cc(C)ccc2[nH]c1=O`, the growth inhibition came out at -2.5% and the inhibition was -23.7% (inactive).

As to `Cc1ccc(C(=O)N/N=C/c2sc(=O)n(Cc3cccc(C(=O)O)c3)c2Cl)cc1`, the growth inhibition was -9.52% and the inhibition was 18.2% (inactive).

Take `Nn1c(Cc2cccc3ccccc23)nnc1SCC(=O)N1CC(=O)Nc2ccccc21`: the growth inhibition was 7.35% and the inhibition was 9.26% (inactive).

Consider `CCOc1ccccc1NC(=O)C1CCCN(C(=O)Nc2ccccc2)C1` (stereo unspecified), for which the growth inhibition stood at -12.5% and the inhibition was 25.3% (inactive).

Take `O=C(Nc1ccc(Br)cc1)c1cccc(NC(=O)C2C3CC4OC(=O)C2C4C3)c1` (stereo unspecified): the growth inhibition was found to be 3.13% and the inhibition is 27.9% (inactive).

For `CCC(C)NC(=O)CCCc1ccccc1` (stereo unspecified), the growth inhibition amounted to -2.38% and the inhibition was 7.79% (inactive).

For `CCN(CC(=O)Nc1ccccc1OC)C(=O)Cn1cnc2ccccc2c1=O`, the growth inhibition is -14.3% and the inhibition is 6.69% (inactive).

On to `CCC(C(=O)NC1CCCC1)N(C(=O)c1snc(C(N)=O)c1N)c1ccc2c(c1)OCCO2` (stereo unspecified), for which the growth inhibition is -13.6% and the inhibition was 52.4% (active).

Turning to `O=C(Nc1nc2ccc(S(=O)(=O)N3CCCC3)cc2s1)C1CCCO1` (stereo unspecified), the growth inhibition was -18.2% and the inhibition is 18.6% (inactive).

Turning to `COc1ccccc1NC(=O)CC(NCCN(C)C)C(=O)O` (stereo unspecified), the growth inhibition came out at 18.9% and the inhibition was 15.2% (inactive).

In the case of `COc1ccc(NC(=O)Nc2ccc3nc(C)c(C)nc3c2)cc1`, the growth inhibition is -13.5% and the inhibition is -3.08% (inactive).

For the compound `COc1ccc(-n2nnnc2SCC(=O)Nc2ccccc2)cc1`, the growth inhibition was -13.6% and the inhibition is 0.65% (inactive).

With `COc1ccc(C2=NO[C@@H]3C(=O)N(Cc4ccccc4)C(=O)[C@H]23)cc1OC`, the growth inhibition was 14.3% and the inhibition is 7.78% (inactive).

For `C[C@H](NC(=O)OC(C)(C)C)c1nnc(SCC(=O)Nc2ccc(Br)cc2)o1`, the growth inhibition is -11.1% and the inhibition is 14.5% (inactive).

For the compound `CCOC(=O)c1c(N)sc(C(C)=O)c1C`, the growth inhibition is 19.1% and the inhibition is 2.16% (inactive).

Turning to `O=C(NCC(=O)N(Cc1cccs1)C(C(=O)NC1CCCCC1)c1ccco1)c1cccs1` (stereo unspecified), the growth inhibition turned out to be -12.9% and the inhibition is 9.07% (inactive).

For the compound `Cc1cc(C)n(C(=O)CCNC(=O)c2ccccc2Cl)n1`, the inhibition is -0.54% (inactive).

As for `COc1ccc(CNCCCO)cc1OC`, the growth inhibition is 8.33% and the inhibition was -1.06% (inactive).

Regarding `O=C1c2ccccc2C(=O)N1CCCc1nc(-c2ccccc2)no1`, the growth inhibition was -5.56% and the inhibition is -17.2% (inactive).

As to `COc1ccc(CNC(=O)CCn2cccc2)cc1`, the growth inhibition was 33.3% and the inhibition is 18.8% (inactive).

`CCNc1nc(N)nc(Oc2ccc(OCC)nn2)n1`: the growth inhibition was -12.5% and the inhibition is 31.6% (inactive).

As for `CC(=O)Nc1ccc(S(=O)(=O)N2CCN(C3CCCCCCC3)CC2)cc1`, the growth inhibition is 9.09% and the inhibition is -9.55% (inactive).

For the compound `CC(=O)NC1(c2cccc(F)c2)CCN(CC(=O)NC(C)C)CC1`, the growth inhibition turned out to be 4.55% and the inhibition was 8.86% (inactive).

`O=C(CN1C(=O)CC(c2ccccc2)=Nc2ccccc21)NC1CCCCC1`: the growth inhibition was -28.6% and the inhibition is 18.7% (inactive).

In the case of `CN(Cc1nc2ccccc2c(=O)[nH]1)Cc1cc(=O)oc2ccc3ccccc3c12`, the growth inhibition was 9.38% and the inhibition was 16.8% (inactive).

Take `CCCc1nc(-c2ccccc2O)n(-c2ccccc2)n1`: the growth inhibition stood at 25.8% and the inhibition was 52.9% (active).

Consider `CCCOc1cc(C)c(S(=O)(=O)n2nnc3ccccc32)cc1C`, for which the growth inhibition was 12.9% and the inhibition is 11.9% (inactive).

Take `O=C(c1cccc2ccccc12)N1CCN(c2ccccc2F)CC1`: the growth inhibition is 10.7% and the inhibition is 8.17% (inactive).

Consider `CCc1c(-c2ccccc2)nc(N)c(C#N)c1-c1cccs1`, for which the growth inhibition was -19.1% and the inhibition was 15.9% (inactive).

As to `CCOc1ccc(NC(=O)CN2CCN(CC(=O)Nc3ccc(OC)cc3)CC2)cc1`, the growth inhibition was 9.09% and the inhibition was -13.6% (inactive).

Regarding `CC1(C)CC(=O)C=C(N2CCCC2)C1`, the inhibition is 30.3% (inactive).

As to `Cc1ccc2c(CSc3nncs3)cc(=O)oc2c1`, the growth inhibition came out at -14.7% and the inhibition is -21.6% (inactive).

For `Cc1cc2nnc(SCC(=O)N3CCN(c4ccccc4)CC3)n2c(N)n1`, the growth inhibition was determined as -13.6% and the inhibition was 24.8% (inactive).

Consider `COc1ccc(C(C#N)N2N=C(C)CC2(C)C)cc1` (stereo unspecified), for which the growth inhibition came to 4.76% and the inhibition was -5.47% (inactive).

As for `COc1ccc(C2N=C(N)N=C(N)N2c2ccccc2)cc1OC` (stereo unspecified), the growth inhibition is -25% and the inhibition is -6.05% (inactive).

Regarding `CCSC1(SCC)N=C(N)C2(C#N)C(c3ccccc3)NC(C)=CC12C#N` (stereo unspecified), the growth inhibition is -8.11% and the inhibition was -35% (inactive).

As for `COc1ccc(OC)c(NC(=O)CN2CCN(C(=O)c3ccco3)CC2)c1`, the growth inhibition is 18.5% and the inhibition was 17.4% (inactive).

As to `CC(C)C(=O)Nc1nnc(Sc2ccc(N(C)C)cc2)s1`, the growth inhibition is -33.3% and the inhibition is -11.6% (inactive).

Consider `COCc1nnc(NC(=O)CS(=O)(=O)Cc2ccccc2)s1`, for which the growth inhibition worked out at -13.8% and the inhibition is 8.87% (inactive).

Consider `Cc1ccc(-n2c(SCC(=O)Nc3ccc4c(c3)OCO4)nnc2-c2ccccn2)cc1`, for which the growth inhibition came to -2.78% and the inhibition was -3.69% (inactive).

In the case of `COc1ccc(C2C(C(C)=O)=C(O)C(=O)N2Cc2cccnc2)cc1` (stereo unspecified), the inhibition is -0.66% (inactive).

As to `CC(C)CC(N=C1NC(C)(C)Cc2ccccc21)C(=O)O` (stereo unspecified), the growth inhibition is 21.1% and the inhibition was 6.22% (inactive).

In the case of `Cc1c(C(=O)CN2CCOCC2)[nH]c2ccccc12`, the growth inhibition is 18.5% and the inhibition was 16.8% (inactive).

Turning to `CCOn1c(SC(C)C)nc2ccccc2c1=O`, the inhibition was 10.3% (inactive).

In the case of `Cc1nc(NC(=O)CN(C)S(=O)(=O)c2ccc(Cl)cc2)sc1C`, the growth inhibition was 5% and the inhibition is -24.3% (inactive).

Consider `COC(=O)c1ccc(Sc2ccc(F)cc2)c(N)c1`, for which the growth inhibition came to 27% and the inhibition is 23.2% (inactive).

`Cc1cccc(C)c1NC(=O)CCCSc1nnc(-c2ccco2)n1-c1ccccc1`: the growth inhibition was 11.5% and the inhibition was -14.1% (inactive).

With `Cc1ccc(NC(=O)N2CCC(c3nc4c(nnn4Cc4c(F)cccc4Cl)c(=O)[nH]3)CC2)cc1`, the growth inhibition was 6.06% and the inhibition was 14.6% (inactive).

For the compound `Cc1ccc(C2=CSC3=NS(=O)(=O)CCN23)cc1C`, the growth inhibition is -2.38% and the inhibition was 1.24% (inactive).

Take `Cc1nc2cc(NC(=O)NCc3ccccc3)ccc2o1`: the growth inhibition was -9.52% and the inhibition is -14.4% (inactive).

As to `CCOc1ccc(C(=O)NC(C(=O)NCc2ccccn2)C(C)C)cc1` (stereo unspecified), the growth inhibition was -4.76% and the inhibition is -9.95% (inactive).

In the case of `CCOC(=O)c1ccccc1NS(=O)(=O)c1ccc(OC)cc1`, the growth inhibition is 10.5% and the inhibition is -13% (inactive).

Turning to `O=C(CSc1nnnn1-c1ccccc1)NCc1ccco1`, the inhibition is -70.2% (inactive).

With `CCCCNC(=O)C1CCCNC1=O` (stereo unspecified), the growth inhibition was determined as 26.5% and the inhibition was 22.2% (inactive).
